Data reported in ChEMBL document CHEMBL2417461, “Spectroscopic, computational modeling and cytotoxicity of a series of meso-phenyl and meso-thienyl-BODIPYs” (Bioorg Med Chem, 2013).

What was measured:
[1] = Induction of singlet oxygen generation assessed as decrease in DPBF absorbance at 5 uM followed by 71 W light irradiation for 1 hr by spectrophotometry; assay type: physicochemical
Summary of the method: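 Compound at 5 μM with 50 μM DPBF in DMSO, 2 mL, irradiated 1 h with a 71 W source through a 500 nm long-pass filter. DPBF absorbance at 410 nm sampled every 15 min. Rate of absorbance decrease referenced to methylene blue at equal concentration.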

[2] = Cellular uptake in human Hep2 cell mitochondria at 10 uM after 24 hrs by micro plate reader analysis; assay type: ADME; conditions: hep-2, 24 h
Summary of the method: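 HEp2 cells (DMEM:AMEM 50:50, 10% FBS) seeded 15,000/well, grown overnight, then given 10 μM compound in medium with 5% FBS for 0–24 h. Washed with PBS, lysed in 0.25% Triton X-100. Compound fluorescence read at 355/520 nm against standard curve, cell number by CyQuant at 485/520 nm. Uptake given per cell.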

[3] = Ratio of IC50 for dark toxicity in human Hep2 cells to IC50 for phototoxicity in human Hep2 cells; assay type: cell-based; conditions: HEp-2 cells, read-out: Ratio IC50
HEp-2 = assay: Phototoxicity in human Hep2 cells incubated for 24 hrs followed by 1.5 J/cm'2 light irradiation for 20 mins measured after 24 hrs by Cell Titre Blue assay; assay type: functional, cell-based; conditions: HEp-2, light or radiation study
Summary of the method: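 HEp2 cells given 3.125–200 μM compound for 24 h at 37 °C, then washed and refed. Irradiated on ice for 20 min with a 100 W halogen lamp through a 610 nm long-pass filter and a water IR filter, about 1.5 J/cm². After 24 h more, 20% Cell Titer Blue for 4 h, read at 570/615 nm. IC50 from dose–response curves.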

[4] = Dark toxicity in human Hep2 cells after 24 hrs by Cell Titre Blue assay; assay type: cell-based; conditions: HEp-2 cells
Summary of the method: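 HEp2 cells seeded 15,000/well. Compound at 12.5–400 μM (vehicle DMSO/Cremophor EL) for 24 h at 37 °C in the dark, five replicates per concentration. Washed, then 20% Cell Titer Blue for 4 h. Fluorescence read at 570/615 nm as % viable cells, IC50 taken from dose–response curves.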

Row | Activity [1] | Drug uptake [2] | Structure (SMILES) | selectivity ratio [3] | IC50 (HEp-2) | IC50 at 24 h [4]
1 | Active | Active | CC1=C(I)C(C)=[N+]2C1=C(c1ccc(-c3ccc(Br)s3)s1)c1c(C)c(I)c(C)n1[B-]2(F)F | 2.3 | 3.5 µM | 8 µM
2 |  |  | CC1=C(I)C(C)=[N+]2C1=C(c1ccc(Br)s1)c1c(C)c(I)c(C)n1[B-]2(F)F | > 2 | > 200 µM | > 400 µM
3 |  |  | COC(=O)c1ccc(C2=C3C(C)=CC(C)=[N+]3[B-](F)(F)n3c(C)cc(C)c32)cc1 | > 4 | > 100 µM | > 400 µM
4 |  |  | CC1=C(I)C(C)=[N+]2C1=C(c1cc(C(C)(C)C)cc(C(C)(C)C)c1)c1c(C)c(I)c(C)n1[B-]2(F)F | > 2 | > 200 µM | > 400 µM
5 |  |  | CC1=CC(C)=[N+]2C1=C(c1cccs1)c1c(C)cc(C)n1[B-]2(F)F | > 3 | > 100 µM | > 300 µM
6 | Active | Active | COc1cc(OC)cc(C2=C3C(C)=C(I)C(C)=[N+]3[B-](F)(F)n3c(C)c(I)c(C)c32)c1 | > 100 | 4 µM | > 400 µM
7 |  |  | CC1=C(I)C(C)=[N+]2C1=C(c1c(F)c(F)c(F)c(F)c1F)c1c(C)c(I)c(C)n1[B-]2(F)F | > 2 | > 200 µM | > 400 µM
8 |  |  | CC1=CC(C)=[N+]2C1=C(c1ccc(-c3ccc(Br)s3)s1)c1c(C)cc(C)n1[B-]2(F)F | > 3.5 | 82 µM | > 300 µM
9 | Active | Active | COc1ccc(C2=C3C(C)=C(I)C(C)=[N+]3[B-](F)(F)n3c(C)c(I)c(C)c32)cc1OC | > 53 | 7.5 µM | > 400 µM
10 |  |  | COC(=O)c1ccc(C2=C3C(C)=C(I)C(C)=[N+]3[B-](F)(F)n3c(C)c(I)c(C)c32)cc1 | > 2 | > 200 µM | > 400 µM
11 |  | Active | CC1=C(I)C(C)=[N+]2C1=C(c1ccc(Br)cc1)c1c(C)c(I)c(C)n1[B-]2(F)F | > 15 | 28 µM | > 400 µM
12 | Active | Active | CC1=C(I)C(C)=[N+]2C1=C(c1cccs1)c1c(C)c(I)c(C)n1[B-]2(F)F | > 30 | 14 µM | > 400 µM
13 | Active | Active | CC1=C(I)C(C)=[N+]2C1=C(c1ccccc1)c1c(C)c(I)c(C)n1[B-]2(F)F | > 15 | 27 µM | > 400 µM
14 |  |  | CC1=C(I)C(C)=[N+]2C1=C(c1ccc(-c3cccs3)s1)c1c(C)c(I)c(C)n1[B-]2(F)F | > 2 | > 200 µM | > 400 µM
15 |  |  | CC1=CC(C)=[N+]2C1=C(c1ccc(-c3cccs3)s1)c1c(C)cc(C)n1[B-]2(F)F | > 4 | > 100 µM | > 400 µM
